Results of several laboratories.
Protocols differ between the studies behind these lines.
Botulinum neurotoxin type A protease: Botulinum neurotoxin type A, protease (Clostridium botulinum, UniProt P0DPI0)
Cnr1: Cannabinoid receptor 1 (Cnr1, Rattus norvegicus, UniProt P20272)
Slc6a3: Sodium-dependent dopamine transporter (Slc6a3, Rattus norvegicus, UniProt P23977)
NA: Neuraminidase (NA, Influenza A virus, UniProt Q9IGQ6)

Structure (SMILES)	target	effect on	action	technique	notes	quantity	value
O=C1C=CC(=O)N1Cc1ccc(Cl)cc1Cl	Botulinum neurotoxin type A protease	enzyme activity	inhibitor			IC50	80 µM
COC(=O)C(NC(=O)c1cn(CCCCCF)c2ccccc12)C(C)(C)C (stereo not shown)	Cnr1	ligand displacement		radioligand	cell membranes	IC50	0.002 µM
CCOC(=O)C1C(OC(c2ccc(F)cc2)c2ccc(F)cc2)CC2CCC1N2CCN (racemic)	Slc6a3	ligand displacement		radioligand	cell membranes	Ki	17.2 nM
CN(C)CCc1c[nH]c2ccccc12	5-hydroxytryptamine receptor 1B (HTR1B, Homo sapiens, UniProt P28222)	ligand displacement		radioligand		Ki	130 nM
O=S(=O)(c1ccc(O)c2nc(Cl)ccc12)N1CCc2c(Cl)cccc21	Botulinum neurotoxin type A protease	enzyme activity	inhibitor			IC50	> 30 µM
CCCCCCC(C)(C)c1cc(O)c2c(c1)OC(C)(C)[C@@H]1CC=C(C)C[C@@H]21	Cnr1	ligand displacement		radioligand		Ki	0.9 nM
CC(Cc1cccc(Cl)c1)NC(C)(C)C (stereo not shown)	Slc6a3	transporter uptake	inhibitor	radiometric		IC50	0.938 µM
CC(C)(C)C(NC(=O)c1cn(CCCCCF)c2ccccc12)C(=O)O (stereo not shown)	Cnr1	ligand displacement		radioligand	cell membranes	IC50	3.34 µM
O=C1C=C(/C=C/c2ccc(O)c(O)c2)OC12C(c1cc3oc(=O)c4cc(O)c(O)cc4c3c(=O)o1)=Cc1cc(O)c(O)cc12 (stereo not shown)	NA	enzyme activity	inhibitor			IC50	8 µM
CC(N)C(=O)c1cccc(Cl)c1 (stereo not shown)	Slc6a3	transporter uptake	inhibitor	radiometric		IC50	0.399 µM
CC1=CC(=O)C2(O1)C(c1cc3oc(=O)c4cc(O)c(O)cc4c3c(=O)o1)=Cc1cc(O)c(O)cc12 (stereo not shown)	NA	enzyme activity	inhibitor			IC50	8.1 µM
CN1[C@H]2CC[C@@H]1[C@@H](c1cc(-c3ccccc3)no1)[C@H](OC(c1ccc(F)cc1)c1ccc(F)cc1)C2	Slc6a3	ligand displacement		radioligand	cell membranes	Ki	14 nM
CC(C)NC(C)C(=O)c1cccc(Cl)c1 (stereo not shown)	Slc6a3	transporter uptake	inhibitor	radiometric		IC50	0.537 µM
